Test system: Fibroblast
Experiment: Multiplex assay against human fibroblast
Format: toxicity, cell-based
Method in brief: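 Live cells were stained at seeding with Hoechst33342, BioTracker Green Microtubule Cytoskeleton Dye, MitoTracker Red and Annexin V Alexa Fluor 680. Following compound addition, they were imaged on a CQ1 microscope at 37°C and 5% CO2 and gated by CellPathfinder machine learning into Hoechst high-intensity objects or normal cells, with normal cells split into healthy, pyknosed or fragmented nuclei and pyknosed cells into mitotic or apoptotic. Tubulin, mitochondrial-mass and membrane-permeability phenotypes are per cents of healthy-nucleus cells.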

[1] = 12 h, 1 µM, compound concentration 1 uM, replicate 1
[2] = 12 h, 1 µM, compound concentration 1 uM, replicate 2
[3] = 12 h, 10 µM, compound concentration 10 uM, replicate 1
[4] = 12 h, 10 µM, compound concentration 10 uM, replicate 2
[5] = 24 h, 1 µM, compound concentration 1 uM, replicate 1
[6] = 24 h, 1 µM, compound concentration 1 uM, replicate 2
[7] = 24 h, 10 µM, compound concentration 10 uM, replicate 1
[8] = 24 h, 10 µM, compound concentration 10 uM, replicate 2

CCCS(=O)(=O)Nc1ccc(F)c(C(=O)c2c[nH]c3ncc(Cl)cc23)c1F [PLX-4720] was tested, and the “Population Apoptotic (%)” value [1] was 55%, the “Population Fragmented Nuclei (%)” value [1] was 20% and the “Population Healthy Nuclei (%)” value [1] was 62%. The “Population Hoechst High Intensity Objects (%)” value [1] was 10%, the “Population Membrane Permeable-Phenotype (%)” value [1] was 5% and the “Population Mitochondria Different-Phenotype (%)” value [1] was 6%. For the same molecule, the “Population Mitotic Cells (%)” value [1] was 44%, the “Population Normal (%)” value [1] was 89% and the “Population Pyknosed Nuclei (%)” value [1] was 17%. For the same molecule, the “Population Tubulin-Different-Phenotype (%)” value [1] was 14%, the “Total Cell Count” value [1] was 234 and the “Population Apoptotic (%)” value [2] was 28%. For the same molecule, the “Population Fragmented Nuclei (%)” value [2] was 56%, the “Population Healthy Nuclei (%)” value [2] was 31% and the “Population Hoechst High Intensity Objects (%)” value [2] was 29%. For the same molecule, the “Population Membrane Permeable-Phenotype (%)” value [2] was 22%, the “Population Mitochondria Different-Phenotype (%)” value [2] was 11% and the “Population Mitotic Cells (%)” value [2] was 71%. For the same molecule, the “Population Normal (%)” value [2] was 70%, the “Population Pyknosed Nuclei (%)” value [2] was 12% and the “Population Tubulin-Different-Phenotype (%)” value [2] was 27%. The “Total Cell Count” value [2] was 81, the “Population Apoptotic (%)” value [3] was 65% and the “Population Fragmented Nuclei (%)” value [3] was 23%. For the same molecule, the “Population Healthy Nuclei (%)” value [3] was 63%, the “Population Hoechst High Intensity Objects (%)” value [3] was 13% and the “Population Membrane Permeable-Phenotype (%)” value [3] was 3%. The “Population Mitotic Cells (%)” value [3] was 34%, the “Population Normal (%)” value [3] was 86% and the “Population Pyknosed Nuclei (%)” value [3] was 13%. For the same molecule, the “Population Tubulin-Different-Phenotype (%)” value [3] was 5%, the “Total Cell Count” value [3] was 254 and the “Population Apoptotic (%)” value [4] was 60%. The “Population Fragmented Nuclei (%)” value [4] was 65%, the “Population Healthy Nuclei (%)” value [4] was 26% and the “Population Hoechst High Intensity Objects (%)” value [4] was 36%. For the same molecule, the “Population Membrane Permeable-Phenotype (%)” value [4] was 6%, the “Population Mitochondria Different-Phenotype (%)” value [4] was 6% and the “Population Mitotic Cells (%)” value [4] was 40%. For the same molecule, the “Population Normal (%)” value [4] was 63%, the “Population Pyknosed Nuclei (%)” value [4] was 8% and the “Population Tubulin-Different-Phenotype (%)” value [4] was 0%. For the same molecule, the “Total Cell Count” value [4] was 95, the “Population Apoptotic (%)” value [5] was 53% and the “Population Fragmented Nuclei (%)” value [5] was 25%. For the same molecule, the “Population Healthy Nuclei (%)” value [5] was 61%, the “Population Hoechst High Intensity Objects (%)” value [5] was 11% and the “Population Membrane Permeable-Phenotype (%)” value [5] was 7%. For the same molecule, the “Population Mitochondria Different-Phenotype (%)” value [5] was 10%, the “Population Mitotic Cells (%)” value [5] was 46% and the “Population Normal (%)” value [5] was 88%. For the same molecule, the “Population Pyknosed Nuclei (%)” value [5] was 12%, the “Population Tubulin-Different-Phenotype (%)” value [5] was 22% and the “Total Cell Count” value [5] was 249. For the same molecule, the “Population Apoptotic (%)” value [6] was 25%, the “Population Fragmented Nuclei (%)” value [6] was 47% and the “Population Healthy Nuclei (%)” value [6] was 34%. For the same molecule, the “Population Hoechst High Intensity Objects (%)” value [6] was 40%, the “Population Membrane Permeable-Phenotype (%)” value [6] was 13% and the “Population Mitochondria Different-Phenotype (%)” value [6] was 6%. For the same molecule, the “Population Mitotic Cells (%)” value [6] was 75%, the “Population Normal (%)” value [6] was 59% and the “Population Pyknosed Nuclei (%)” value [6] was 18%. The “Population Tubulin-Different-Phenotype (%)” value [6] was 13%, the “Total Cell Count” value [6] was 74 and the “Population Apoptotic (%)” value [7] was 70%. For the same molecule, the “Population Fragmented Nuclei (%)” value [7] was 23%, the “Population Healthy Nuclei (%)” value [7] was 63% and the “Population Hoechst High Intensity Objects (%)” value [7] was 18%. The “Population Membrane Permeable-Phenotype (%)” value [7] was 3%, the “Population Mitochondria Different-Phenotype (%)” value [7] was 4% and the “Population Mitotic Cells (%)” value [7] was 29%. For the same molecule, the “Population Normal (%)” value [7] was 81%, the “Population Pyknosed Nuclei (%)” value [7] was 12% and the “Population Tubulin-Different-Phenotype (%)” value [7] was 1%. The “Total Cell Count” value [7] was 271, the “Population Apoptotic (%)” value [8] was 50% and the “Population Fragmented Nuclei (%)” value [8] was 64%. The “Population Healthy Nuclei (%)” value [8] was 29%, the “Population Hoechst High Intensity Objects (%)” value [8] was 31% and the “Population Membrane Permeable-Phenotype (%)” value [8] was 10%. For the same molecule, the “Population Mitochondria Different-Phenotype (%)” value [8] was 10%, the “Population Mitotic Cells (%)” value [8] was 50% and the “Population Normal (%)” value [8] was 68%. The “Population Pyknosed Nuclei (%)” value [8] was 5%, the “Population Tubulin-Different-Phenotype (%)” value [8] was 10% and the “Total Cell Count” value [8] was 98.
